Results from ChEMBL document CHEMBL1139331, “Molecular modelling studies, synthesis and biological activity of a series of novel bisnaphthalimides and their development as new DNA topoisomerase II inhibitors” (Bioorg Med Chem, 2009).
The source made the active and inactive calls. The calls are words filed in the database; no cut-off is given here.

How the values were obtained:
HT-29 [1] = assay: Blockade of cell cycle progression in human HT-29 cells; format: functional, cell-based
[2] = biological target: DNA topoisomerase 2-alpha (Homo sapiens) (UniProt P11388); assay: Inhibition of human recombinant topoisomerase 2alpha-mediated pBR322 DNA cleavage after 30 mins
HT-29 [3] = assay: Cytotoxicity against human HT-29 cells after 72 hrs by MTT assay; format: functional, cell-based; settings: HT-29, 72 h
Summary of the method: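 HT-29 cells, grown in DMEM with 2 mM L-glutamine, 10% heat-inactivated FBS and 1% penicillin/streptomycin at 37 °C, seeded at 1 × 10⁵ cells/ml and exposed 72 h to a range of compound concentrations in DMSO. Cells were then given MTT 3 h, formazan dissolved in SDS/formamide lysis buffer pH 4.7, and absorbance read at 620 nm. Values are % of untreated control; IC50 is from ≥3 experiments.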

HT-29 [4] = assay: Induction of apoptosis in human HT-29 cells after 48 hrs assessed as hypodiploid DNA content using propidium iodide staining by flow cytometry; format: functional, cell-based
Summary of the method: (§1)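 Cultured HT-29 cells were plated at 5 × 10⁵ per 6-cm dish the day before treatment, then exposed 48 h to 0.1–5 μM. Cells were washed in PBS and taken up in 0.1% sodium citrate, 0.1% Triton X-100 and 50 μg/ml PI for 30 min at 4 °C in the dark. Nuclei were run by flow cytometry with debris gated out by forward scatter, and % hypodiploid nuclei counted. Three experiments in triplicate.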

HT-29 [5] = assay: Induction of apoptosis in human HT-29 cells after 48 hrs using propidium iodide staining by flow cytometry in presence of Z-VAD-FMK; format: functional, cell-based
Summary of the method: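 HT-29 cells were pretreated with the general caspase inhibitor Z-VAD-FMK at 50 μM for 30 min before compound was added, then incubated 48 h. Nuclei were stained with PI in 0.1% citrate/0.1% Triton X-100 for 30 min at 4 °C in the dark. Hypodiploid % was scored by flow cytometry. Three experiments in triplicate; Bonferroni test.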

HT-29 [6] = assay: Induction of apoptosis in human HT-29 cells assessed as hypodiploid DNA content at 0.1 uM after 48 hrs using propidium iodide staining by flow cytometry; format: functional; summary of the method: as §1
HT-29 [7] = assay: Induction of apoptosis in human HT-29 cells assessed as hypodiploid DNA content at 0.5 uM after 48 hrs using propidium iodide staining by flow cytometry; format: functional, cell-based; summary of the method: as §1
[8] = biological target: DNA topoisomerase 2-alpha (Homo sapiens) (UniProt P11388); assay: Inhibition of human recombinant topoisomerase 2alpha-mediated pBR322 DNA cleavage at 10 uM after 30 mins

Sequence of DNA topoisomerase 2-alpha (Homo sapiens) (P11388 whole entry): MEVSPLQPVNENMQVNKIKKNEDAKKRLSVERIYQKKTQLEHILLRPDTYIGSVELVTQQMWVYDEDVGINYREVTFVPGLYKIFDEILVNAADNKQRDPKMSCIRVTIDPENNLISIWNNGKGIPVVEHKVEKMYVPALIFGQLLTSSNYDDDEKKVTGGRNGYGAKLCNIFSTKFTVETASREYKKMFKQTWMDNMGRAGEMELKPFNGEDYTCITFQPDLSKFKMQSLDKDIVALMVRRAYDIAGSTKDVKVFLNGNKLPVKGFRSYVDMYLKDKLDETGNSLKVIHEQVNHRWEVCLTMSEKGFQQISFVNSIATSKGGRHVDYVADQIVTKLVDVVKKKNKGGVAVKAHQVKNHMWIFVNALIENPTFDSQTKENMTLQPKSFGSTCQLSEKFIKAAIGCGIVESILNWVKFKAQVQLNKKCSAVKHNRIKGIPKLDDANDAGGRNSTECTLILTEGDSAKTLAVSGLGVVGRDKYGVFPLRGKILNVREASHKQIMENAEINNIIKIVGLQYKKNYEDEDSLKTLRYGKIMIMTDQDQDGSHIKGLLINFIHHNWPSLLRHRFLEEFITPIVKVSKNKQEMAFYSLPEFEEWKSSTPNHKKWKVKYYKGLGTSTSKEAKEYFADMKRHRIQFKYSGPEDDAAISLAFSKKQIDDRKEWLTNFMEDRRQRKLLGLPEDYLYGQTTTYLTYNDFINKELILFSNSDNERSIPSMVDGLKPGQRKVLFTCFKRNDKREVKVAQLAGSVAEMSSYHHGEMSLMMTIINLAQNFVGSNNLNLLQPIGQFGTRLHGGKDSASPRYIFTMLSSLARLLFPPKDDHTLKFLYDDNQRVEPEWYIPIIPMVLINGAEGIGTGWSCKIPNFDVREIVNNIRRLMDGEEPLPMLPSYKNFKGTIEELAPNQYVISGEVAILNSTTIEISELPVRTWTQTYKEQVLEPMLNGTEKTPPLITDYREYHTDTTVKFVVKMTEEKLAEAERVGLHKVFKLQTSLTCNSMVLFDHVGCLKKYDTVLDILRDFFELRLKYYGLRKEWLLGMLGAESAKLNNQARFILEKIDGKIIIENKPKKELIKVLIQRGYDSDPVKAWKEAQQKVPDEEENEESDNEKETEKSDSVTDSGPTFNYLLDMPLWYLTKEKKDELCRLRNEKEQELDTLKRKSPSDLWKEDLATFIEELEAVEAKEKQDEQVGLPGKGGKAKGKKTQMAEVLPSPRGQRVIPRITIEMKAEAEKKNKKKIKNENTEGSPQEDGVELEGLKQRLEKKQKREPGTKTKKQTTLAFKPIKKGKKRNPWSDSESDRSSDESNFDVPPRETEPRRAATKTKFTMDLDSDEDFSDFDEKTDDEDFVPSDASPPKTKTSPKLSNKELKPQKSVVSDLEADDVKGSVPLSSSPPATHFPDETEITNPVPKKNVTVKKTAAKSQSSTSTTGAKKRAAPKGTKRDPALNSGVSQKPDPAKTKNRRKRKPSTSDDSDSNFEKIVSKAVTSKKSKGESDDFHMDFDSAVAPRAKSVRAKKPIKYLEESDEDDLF

| SMILES | Activity (HT-29 [1]) | Activity [2] | IC50 (HT-29 [3]) [nM] | also measured |
| --- | --- | --- | --- | --- |
| O=C1c2cccc3cc([N+](=O)[O-])cc(c23)C(=O)N1CCCNCCNCCCN1C(=O)c2cccc3cc([N+](=O)[O-])cc(c23)C1=O | inactive | inactive | 501 | Activity (HT-29 [4]): Dose-dependent effect; Activity (HT-29 [5]): inactive; Activity (HT-29 [6]): 40% |
| O=C1c2cccc3cc([N+](=O)[O-])cc(c23)C(=O)N1CCN1CCN(CCN2C(=O)c3cccc4cc([N+](=O)[O-])cc(c34)C2=O)CC1 | inactive | – | 2100 | – |
| C[C@@H]1CN(CCN2C(=O)c3cccc4cc([N+](=O)[O-])cc(c34)C2=O)C[C@H](C)N1CCN1C(=O)c2cccc3cc([N+](=O)[O-])cc(c23)C1=O | inactive | – | 6100 | – |
| O=C1c2cccc3cc([N+](=O)[O-])cc(c23)C(=O)N1CCCNC1CC1NCCCN1C(=O)c2cccc3cc([N+](=O)[O-])cc(c23)C1=O (stereo not given) | inactive | inactive | 3300 | Activity (HT-29 [4]): Dose-dependent effect; Activity (HT-29 [5]): inactive; Activity (HT-29 [7]): Active |
| O=C1c2cccc3cc([N+](=O)[O-])cc(c23)C(=O)N1CCCCNCCNCCCNCCNCCCCN1C(=O)c2cccc3cc([N+](=O)[O-])cc(c23)C1=O | – | – | 160 | Activity [8]: Active |
| O=C1c2cccc3cccc(c23)C(=O)N1CCNCCCNCCN1C(=O)c2cccc3cccc(c23)C1=O [ELINAFIDE] | – | – | 38 | – |
| O=C1c2cccc3cc([N+](=O)[O-])cc(c23)C(=O)N1CCNCCNCCN1C(=O)c2cccc3cc([N+](=O)[O-])cc(c23)C1=O | inactive | inactive | 200 | – |
| O=C1c2cccc3cc([N+](=O)[O-])cc(c23)C(=O)N1CCN1CC2CCC(C1)N2CCN1C(=O)c2cccc3cc([N+](=O)[O-])cc(c23)C1=O | inactive | – | 7300 | – |
| O=C1c2cccc3cccc(c23)C(=O)N1CCCCNCCNCCCNCCNCCCCN1C(=O)c2cccc3cccc(c23)C1=O | – | – | 6100 | – |
